# CHO parental Ca = counter-screen for OX1R antagonists: effect in parental CHO cells; 330,000 compounds, 0.63% hits; AID 463079; inhibition, % at 5.6 µM; parental CHO-K1, ATP-induced calcium, Fluo-8 fluorescence;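 active = inhibition above that plate's mean sample inhibition plus 3 SD, cut at about 26% in these data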;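 note: 0% = ATP-challenged DMSO wells and 100% = DMSO wells without ATP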
#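 Assay system – parental CHO cells · Reagent – ATP stimulus · Detection – intracellular calcium via Fluo-8 no-wash fluorescent dye · Evaluation – percent inhibition of ATP-evoked calcium rise, normalized to controls · Controls – ATP wells versus no-ATP DMSO wells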
# TAAR1 antagonist = antagonists of human TAAR1; Q96RJ0; CHO RD-HGA16 TAAR1, Fluo-8 calcium fluorescence, antagonist; inhibition, % at 3 µM; 360,000 compounds, 1.5% hits; AID 624466;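 active = inhibition above a per-plate cutoff, the mean inhibition of test compounds on that plate plus 3 SD, cut at about 49% in these data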;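 note: 0% = DMSO plus EC80 beta-PEA response and 100% = DMSO alone without agonist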
# Target sequence (Q96RJ0 whole entry, looked up): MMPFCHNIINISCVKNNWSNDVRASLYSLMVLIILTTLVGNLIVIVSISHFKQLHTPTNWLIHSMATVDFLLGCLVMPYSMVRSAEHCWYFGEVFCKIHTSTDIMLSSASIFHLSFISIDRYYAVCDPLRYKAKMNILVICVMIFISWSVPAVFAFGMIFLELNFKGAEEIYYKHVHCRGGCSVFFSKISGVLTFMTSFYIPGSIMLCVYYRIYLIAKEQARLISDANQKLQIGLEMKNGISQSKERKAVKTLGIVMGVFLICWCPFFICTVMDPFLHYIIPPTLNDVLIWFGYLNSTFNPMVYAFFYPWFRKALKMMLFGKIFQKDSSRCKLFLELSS
#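 Assay system: RD-HGA16 CHO cells with stable hTAAR1 and Gα16 / Reagent: EC80 β-phenethylamine stimulus / Doses: 3 µM, single point / Timing: dye loading 75 min at 37 °C, then 30 min room temperature / Measured by: Fluo-8 intracellular calcium dye fluorescence, real-time kinetic reads / Controls: vehicle wells and EC80 agonist wells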
# OX1R antag-1 = blocks the human orexin 1 receptor | O43613 | OX1R-expressing cells, FRET antagonist read-out | inhibition, % at 6.6 µM | 330,000 compounds, 1.8% hits | AID 485270; in the data active = inhibition mostly above about 38%, no sharp cut-off; inactive = mostly below about 40%;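 note: 0% = agonist challenge alone and 100% = reference antagonist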
# GPR7 antag = antagonists of human GPR7 (neuropeptides B/W receptor 1); inhibition, % at 4.4 µM; AID 1861; P48145; GPR7-expressing cells, fluorescence antagonist assay; 290,000 compounds, 1.1% hits; in the data active = inhibition above about 16%, passing the limit was not always enough;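 note: cells stimulated with the agonist NPW; 0% = agonist with vehicle and 100% = vehicle without agonist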
# Target sequence (P48145 whole entry, looked up): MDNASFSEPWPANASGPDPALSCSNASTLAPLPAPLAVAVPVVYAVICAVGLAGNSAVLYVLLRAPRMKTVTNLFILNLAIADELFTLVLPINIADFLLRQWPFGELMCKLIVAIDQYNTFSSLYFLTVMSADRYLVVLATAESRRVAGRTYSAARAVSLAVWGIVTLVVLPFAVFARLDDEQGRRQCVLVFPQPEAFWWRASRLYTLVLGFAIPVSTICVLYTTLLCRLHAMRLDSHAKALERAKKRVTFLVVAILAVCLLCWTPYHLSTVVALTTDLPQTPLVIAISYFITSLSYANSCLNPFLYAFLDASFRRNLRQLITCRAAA
# TAAR1 ag = agonists of human TAAR1 | Q96RJ0 | CHO RD-HGA16 TAAR1, Fluo-8 calcium fluorescence; vehicle wells 0%, saturating PEA agonist 100% | activation, % at 3 µM | 360,000 compounds, 0.99% hits;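 active = activation above the mean activation of all test compounds in the run plus 3 SD, cut at about 38% in these data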
#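 Test system: RD-HGA16 (CHO) cells co-expressing Gα16 and hTAAR1 / Benchmarks: DMSO vehicle as 0%, PEA at EC100 as 100% / Repeats: no replicates (n 1) / Measure: % activation from peak over basal fluorescence ratio, DMSO-to-PEA scaled / Timing: 17-24 h plating, Fluo-8 75 min 37 °C, 30 min RT / Technique: kinetic Fluo-8 calcium fluorescence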
# OX1R antag-2 = antagonists of human orexin 1 receptor; O43613; CHO/OX1R cells, Fluo-8 calcium fluorescence, orexin A; inhibition, % at 5 µM; 330,000 compounds, 0.43% hits; AID 434989;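 active = inhibition above its plate's threshold, mean inhibition of all tested compounds on the plate plus 3 SD, cut at about 37% in these data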;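 note: 0% = orexin A challenge wells and 100% = SB-334867-A antagonist wells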
# The depositor's hits bear a star; . = no result shown. The list is not random: actives were taken first. Their share in the collection is about 4.6%.
SMILES,CHO parental Ca,TAAR1 antagonist,OX1R antag-1,GPR7 antag,TAAR1 ag,OX1R antag-2
CCc1ccc(OC(C)C(=O)Nc2ccc(S(=O)(=O)Nc3nccs3)cc2)cc1 (stereo unspecified),12,55*,13,11,45*,9
O=C(/C=C/c1ccc(Cl)cc1Cl)NCCSCc1ccccc1,-20,2,15,0,4,-23
CC(C)NCc1cc(Br)ccc1OCc1ccccc1,-14,15,9,6,43*,-30
COc1cccc(CN(C)[C@H]2C[C@H]3c4[nH]c5ccccc5c4CCN3C[C@H]2[C@H](C)O)c1OC,.,-13,.,.,1,.
c1ccc2c(C[C@@H]3CNCCN3CC3CCCCC3)cccc2c1,3,-1,8,.,41*,-19
CCOC(=O)c1cccc(OCC(O)CNCCOc2ccccc2F)c1 (stereo unspecified),-26,-3,19,-3,24,-21
Cc1ccc(NC(=O)CCSc2nnnn2-c2ccc3c(c2)OCO3)cc1C,-8,9,71*,-15,-1,-19
O=c1oc(-c2ccc([N+](=O)[O-])cc2)nc2ccc(O)cc12,7,17,75*,-2,4,-11
CCOC(=O)N1CCN(S(=O)(=O)N2CCCC(C(=O)NCc3ccc(C)cc3)C2)CC1 (stereo unspecified),.,-5,.,.,-1,.
Cn1c(=O)c(C(=O)CN2CCCCCC2)c(N)n(Cc2ccccc2)c1=O,-16,-30,11,-9,3,-15
COc1c(Cl)cc(Cl)cc1C(=O)Nc1ccc(NC(=O)c2cccs2)cc1,-15,69*,19,-8,16,-1
CCOc1ccc2nc(NC(=O)c3ccco3)sc2c1,0,-8,30,-14,0,-9
CCOc1ccc(/C=N/NC(=O)c2ccccc2Cl)cc1CN1CC2CC(C1)c1cccc(=O)n1C2 (stereo unspecified),-30,8,37*,.,-2,-15
CCN(CC)C(=O)c1ccc(COc2ccc(Cl)c(C)c2)o1,44*,20,19,3,3,-13
O=C(Cn1nnc(-c2ccccc2)n1)Nc1ccc2c(c1)OCO2,4,21,27,-7,42*,-9
O=c1oc2c3c4c(cc2c2c1CCC2)OCCN4CCC3,-13,-1,59*,-7,0,-6
CN1CCN(c2ncnc3c2ncn3[C@H]2CN(Cc3ccc(C(=O)O)cc3)C[C@@H](CO)O2)CC1,.,0,.,.,0,.
CCOC(=O)Cc1csc(SCC(=O)Nc2cccc(Cl)c2)n1,10,25,34,-2,9,5
O=C(Nc1ccccc1)C1CCCN1S(=O)(=O)c1ccc(Br)cc1 (stereo unspecified),-12,-30,64*,-14,0,16
COc1ccc([N+](=O)[O-])cc1N(CC(O)CN(C)C)S(=O)(=O)c1ccc(C)cc1 (stereo unspecified),-15,-12,8,-4,-1,-9
COCCn1c(SCC(=O)Nc2ccccc2)nc2c(oc3ccccc32)c1=O,-17,5,14,-12,1,-32
COc1ccccc1OCC(=O)Nc1ccc(-c2nnc(-c3ccco3)o2)cc1,-15,1,64*,-7,3,-2
C=CCc1cc(Cl)ccc1OCCOCCNC(C)CC (stereo unspecified),-9,-11,4,6,5,-16
CC1(C(=O)N/N=C/c2ccc([N+](=O)[O-])o2)CC1(Br)Br (stereo unspecified),5,4,73*,-10,5,6
O=C(O)c1ccc(S(=O)(=O)/N=C2\C=C(Nc3ccccc3F)C(=O)c3ccccc32)cc1,-17,3,63*,-38,3,-11
SMILES,CHO parental Ca,TAAR1 antagonist,OX1R antag-1,GPR7 antag,TAAR1 ag,OX1R antag-2
COc1cccc(C(=O)NCC(c2ccco2)N2CCOCC2)c1 (stereo unspecified),3,-9,14,.,2,-6
Cc1nn(-c2ccccc2)c(N)c1N=Nc1cccnc1,-10,3,54*,0,3,-20
Cc1ccc(-c2cc(C(=O)N3CCN(c4ccccc4O)CC3)c3ccccc3n2)o1,-3,62*,9,-14,14,-9
Nc1nc(CSC(=S)N2CCOCC2)nc(Nc2ccccc2)n1,-13,-1,69*,-10,0,17
O=C(Nc1c[nH]c(=O)[nH]c1=O)c1cc([N+](=O)[O-])cc([N+](=O)[O-])c1,0,2,69*,-1,3,-1
CCOC(=O)c1nc(C)nc(Sc2n[nH]c(-c3ccccc3)n2)c1C,-27,-15,6,-13,6,-17
COc1ccccc1NC(=O)c1ccc(NC(=O)COC(=O)C(C)C)cc1,-6,0,-10,-2,2,-9
C[C@H](O)[C@@H]1C(=O)N2CCc3c([nH]c4cccc(-c5ccccc5)c34)[C@@H]2C[C@@H]1N(C)C(=O)c1ccccc1,.,-13,.,.,1,.
O=C(CSCC(=O)Nc1nc(-c2ccc3c(c2)OCO3)cs1)Nc1nccs1,24,54*,6,-14,16,-6
COc1ccc(CCOC(=O)c2ccc(N)c([N+](=O)[O-])c2)cc1,47*,10,33,-10,18,19
COc1ccc(N2CCN(C(=O)CCc3ccc(S(=O)(=O)NCC(C)C)cc3)CC2)cc1,-4,-8,7,2,16,-7
CC(C)(C)n1nc(C2CC2)c(Br)c1NC(=O)c1ccc(Cl)cc1,.,-10,.,.,-1,.
COc1ccc(-c2nc3ccc([N+](=O)[O-])cc3[nH]2)cc1,0,-22,19,11,15,-9
Cc1ccc(S(=O)(=O)N2CCC(=O)N([C@H](COCc3cccc(C)c3)C(C)C)CC2)cc1,.,17,.,.,-1,.
CCCCc1c(-c2ccccc2OC)ncn1Cc1ccccc1,.,18,.,.,4,.
CC(C)CNC(=S)N1CCC(c2nc(-c3ccc(F)cc3)no2)CC1,48*,23,21,-1,-1,19
Cc1cc(NC(=O)c2ccc(-c3ccccc3F)o2)no1,-9,-11,21,-18,3,-26
Cc1c(C(=O)Nc2ccc3c(c2)OCCO3)sc2nc(-c3ccccc3)cn12,46*,64*,66*,7,10,68*
N#Cc1cnn2c(C(F)(F)F)cc(-c3ccccc3)nc12,54*,0,16,-13,0,-15
COc1ccc(N2C(=O)CN(Cc3cc(OC)c(OC)c(OC)c3)C2=S)cc1,-14,29,47*,-1,10,-17
O=[N+]([O-])c1cc(S(=O)(=O)N2CCCC2)ccc1NCCCN1CCOCC1,-10,-33,51*,-6,6,-18
CCN1CCN(S(=O)(=O)c2cccc3nsnc23)CC1,-2,-24,40,-8,13,-12
COC(=O)[C@]12CCCCC=C1N(Cc1ccc(Cl)cc1Cl)C(=O)[C@H](CC(=O)NCc1cccs1)C2,.,13,.,.,2,.
O=C(NCC(=O)N(Cc1cccs1)C(C(=O)NC1CCCCC1)c1ccco1)c1ccco1 (stereo unspecified),-22,52*,7,-9,18,-21

# Source: PubChem
